Measurements published in ChEMBL document CHEMBL1157296, “Cytotoxic and antimicrobial benzophenones from the leaves of Tovomita longifolia” (2006).
In brackets after ≈: the same amount, converted by molar mass. Activity calls are given as the source filed them. No cut-off for these calls is given here.

Assays:
Format in all cases: functional
MCF7 = assay: Cytotoxicity against human MCF7 cells
Method in brief: (§1)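 Human cancer cell lines of breast (MCF-7), CNS (SF-268) and lung (H-460) origin were tested by the Monks et al. method. All three lines were used throughout to monitor fractions and isolated compounds.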

NCI-H460 = assay: Cytotoxicity against human H460 cells; method in brief: as §1
SF-268 = assay: Cytotoxicity against human SF268 cells; method in brief: as §1
Escherichia coli = assay: Antimicrobial activity against Escherichia coli ATCC 9637
[1] = system: Salmonella enterica subsp. enterica serovar Gallinarum; assay: Antimicrobial activity against Salmonella gallinarum ATCC 9184
Klebsiella pneumoniae = assay: Antimicrobial activity against Klebsiella pneumoniae ATCC 10031
[2] = system: Mycolicibacterium smegmatis; assay: Antimicrobial activity against Mycobacterium smegmatis ATCC 607
Candida albicans = assay: Antimicrobial activity against Candida albicans ATCC 10231
Staphylococcus aureus = assay: Antimicrobial activity against Staphylococcus aureus ATCC 6538
Pseudomonas aeruginosa = assay: Antimicrobial activity against Pseudomonas aeruginosa ATCC 27853

| SMILES | GI50 (MCF7) [µg/mL] | GI50 (NCI-H460) [µg/mL] | GI50 (SF-268) [µg/mL] | Activity (Escherichia coli) | Activity [1] | Activity (Klebsiella pneumoniae) | MIC [2] [µg/mL] | Activity (Candida albicans) | MIC (Staphylococcus aureus) [µg/mL] | Activity (Pseudomonas aeruginosa) | MIC (Escherichia coli) [µg/mL] | MIC [1] [µg/mL] | MIC (Klebsiella pneumoniae) [µg/mL] | MIC (Pseudomonas aeruginosa) [µg/mL] | Activity (Staphylococcus aureus) | Activity [2] | Activity (MCF7) | Activity (NCI-H460) | Activity (SF-268) |
| --- | --- | --- | --- | --- | --- | --- | --- | --- | --- | --- | --- | --- | --- | --- | --- | --- | --- | --- | --- |
| CC(C)=CCC/C(C)=C/COc1cc(O)c(C(=O)c2ccccc2)c(O)c1 | 4.8 (≈ 13.1 µM) | 4.4 (≈ 12 µM) | 2 (≈ 5.46 µM) | inactive | inactive | inactive | 12.5 (≈ 34.1 µM) | inactive | 12.5 (≈ 34.1 µM) | inactive |  |  |  |  |  |  |  |  |  |
| CN[C@@H]1[C@H](O[C@H]2[C@H](O[C@H]3[C@H](O)[C@@H](O)[C@H](N=C(N)N)[C@@H](O)[C@@H]3N=C(N)N)O[C@@H](C)[C@]2(O)C=O)O[C@@H](CO)[C@H](O)[C@H]1O.CN[C@@H]1[C@H](O[C@H]2[C@H](O[C@H]3[C@H](O)[C@@H](O)[C@H](N=C(N)N)[C@@H](O)[C@@H]3N=C(N)N)O[C@@H](C)[C@]2(O)C=O)O[C@@H](CO)[C@H](O)[C@H]1O.O=S(=O)(O)O.O=S(=O)(O)O.O=S(=O)(O)O [STREPTOMYCIN SULFATE] |  |  |  |  |  |  | 12.5 | inactive | 12.5 |  | 6.25 | 3.12 | 3.12 | 1.56 |  |  |  |  |  |
| CC1(C)CCC[C@]2(C)Oc3c(c(O)cc(O)c3C(=O)c3ccccc3)C[C@@H]12 | 1.8 (≈ 4.91 µM) | 2.1 (≈ 5.73 µM) | 1.7 (≈ 4.64 µM) | inactive |  |  | 6.25 (≈ 17.1 µM) | inactive | 12.5 (≈ 34.1 µM) |  |  | 12.5 (≈ 34.1 µM) | 6.25 (≈ 17.1 µM) | 12.5 (≈ 34.1 µM) |  |  |  |  |  |
| CC(C)=CCC[C@]1(C)Oc2c(c(O)cc(O)c2C(=O)c2ccccc2)C[C@@H]1O | 6.8 (≈ 17.8 µM) | 6.5 (≈ 17 µM) | 5.6 (≈ 14.6 µM) | inactive | inactive |  | 25 (≈ 65.4 µM) | inactive |  | inactive |  |  | 25 (≈ 65.4 µM) |  | inactive |  |  |  |  |
| C[C@@H]1[C@H](O)[C@@H](C)/C=C/C=C/C=C/C=C/C=C/C=C/C=C/[C@H](O[C@@H]2O[C@H](C)[C@@H](O)[C@H](N)[C@@H]2O)C[C@@H]2O[C@](O)(C[C@@H](O)C[C@@H](O)[C@H](O)CC[C@@H](O)C[C@@H](O)CC(=O)O[C@H]1C)C[C@H](O)[C@H]2C(=O)O |  |  |  | inactive | inactive | inactive |  |  |  | inactive |  |  |  |  | inactive | inactive |  |  |  |
| C=C(C)[C@H](O)CC/C(C)=C/Cc1c(O)cc(O)c(C(=O)c2ccccc2)c1O |  |  |  |  |  |  |  |  |  |  |  |  |  |  |  |  | inactive | inactive | inactive |
| CC(C)=CCC/C(C)=C/Cc1c(O)cc(O)c(C(=O)c2ccccc2)c1O |  |  |  | inactive | inactive | inactive | 50 (≈ 136 µM) | inactive |  | inactive |  |  |  |  | inactive |  | inactive | inactive | inactive |
| COc1cccc2c1C(=O)c1c(O)c3c(c(O)c1C2=O)C[C@@](O)(C(=O)CO)C[C@@H]3O[C@H]1C[C@H](N)[C@H](O)[C@H](C)O1 [DOXORUBICIN] | 0.38 (≈ 0.699 µM) | 0.42 (≈ 0.773 µM) | 0.5 (≈ 0.92 µM) |  |  |  |  |  |  |  |  |  |  |  |  |  |  |  |  |
| C=C(CCC=C(C)C)[C@H](O)Cc1c(O)cc(O)c(C(=O)c2ccccc2)c1O | 6.7 (≈ 17.5 µM) | 7.8 (≈ 20.4 µM) | 6.5 (≈ 17 µM) |  |  |  |  |  |  |  |  |  |  |  |  |  |  |  |  |
